Series [1] is filed under the species Mus musculus. The series is described as follows: Lethal dose in mice. The class given is functional.
For series [2], the system named is Mus musculus. Kind of series: Percent survival at 15 min time interval between administration (500mg/kg, ip) and irradiation* in mice. The class given is functional.
The test system of series [3] is Mus musculus. Kind of series: Percent survival at 2 hr time interval between administration (500 mg/kg, ip) and irradiation* in mice. The series is classed as functional.
Series [4] relates to Mus musculus. Kind of series: Percent survival at 6 hr time interval between administration (500 mg/kg, ip) and irradiation* in mice. The series is classed as functional.
Series [5] deals with Mus musculus. The series is described as follows: Percent survival at 1 hr time interval between administration (500 mg/kg, ip) and irradiation* in mice. The series is classed as functional.
The test system of series [6] is Mus musculus. Kind of series: fecal levels excreted after administration of 2-(3-bromophenyl)thiazolidine(500 mg/kg) to mice measured at 0-30h. The note with it: in vivo. The class given is ADME, organism-based. The procedure, abridged:
(§1)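 Radiolabelled compound ([³⁵S] or [α-¹⁴C]) given intraperitoneally in Miglyol 812 to mice, which were then housed in separate metabolic cages and fed normally. Faeces were collected over 0-30 h, pounded and counted by liquid scintillation. Values are percent of injected dose, given as mean ± standard error. Each line has its own number of experiments.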

Series [7] concerns Mus musculus. Kind of series: fecal levels excreted after administration of 2-phenylthiazolidine (500 mg/kg) to mice measured at 0-30h. The series is classed as ADME, organism-based. To be noted: in vivo. The procedure, abridged:
as §1

In series [8] the test system is Mus musculus. Kind of series: fecal levels excreted after administration of benzaldehyde (250 mg/kg) to mice measured at 0-30h. To be noted: in vivo. The class given is ADME, organism-based. The procedure, abridged:
(§2)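 [α-14C]Benzaldehyde was given at 250 mg/kg intraperitoneally in Miglyol 812. Mice were kept in separate metabolic cages and fed normally. Urine was collected at 6, 24 and 30 h, and feces were pounded. Radioactivity was measured by liquid scintillation counting and expressed as percent of injected dose excreted, given as mean ± standard error of 4 experiments.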

Series [9] in a line: urine levels excreted after administration of benzaldehyde (250 mg/kg) to mice measured at 0-24 hr. The class given is ADME, organism-based. To be noted: mouse, read-out: Excretion. The procedure, abridged:
as §2

For series [10], the system named is Mus musculus. The series is described as follows: urine levels excreted after administration of benzaldehyde (250 mg/kg) to mice measured at 0-6 hr. The series is classed as ADME, organism-based. The note with it: in vivo. Put shortly:
as §2

Series [11] is described as follows: urine levels excreted after administration of benzaldehyde (250 mg/kg) to mice measured at 24-30 hr. The note with it: mouse, read-out: Excretion. The series is classed as ADME, organism-based. The procedure, abridged: as §2
Series [12] relates to Mus musculus. The series is described as follows: faecal levels excreted after administration of cysteamine (175 mg/kg) to mice measured at 0-30h. The series is classed as ADME, organism-based. To be noted: in vivo. The procedure, abridged: as §1
Series [13] in a line: urine levels excreted after administration of cysteamine (175 mg/kg) to mice measured at 24-30 hr. The class given is ADME, organism-based. The note with it: mouse, read-out: Excretion. Put shortly: (§3)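 [³⁵S]cysteamine 175 mg/kg given intraperitoneally in Miglyol 812 to mice, which were then housed in separate metabolic cages and fed normally. Urine was sampled at 6, 24 and 30 h and counted by liquid scintillation. Values are percent of injected dose excreted, as mean ± standard error of 4-5 experiments. The Mann-Whitney-Wilcoxon test was used for significance.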

The subject of series [14] is Mus musculus. The series is described as follows: urine levels excreted after administration of cysteamine (175 mg/kg) to mice measured at 0-24 hr. The class given is ADME, organism-based. The note with it: in vivo. Put shortly:
as §3

For series [15], the system named is Mus musculus. The series is described as follows: urine levels excreted after administration of cysteamine (175 mg/kg) to mice measured at 0-6 hr. The class given is ADME, organism-based. The note with it: in vivo. The procedure, abridged:
as §3

In series [16] the test system is Mus musculus. The series is described as follows: Percent survival at 15 min time interval between administration (225 mg/kg, ip) and irradiation* in mice. The class given is functional.
For series [17], the system named is Mus musculus. Kind of series: Percent survival at 1 hr time interval between administration (225mg/kg, ip) and irradiation* in mice. The series is classed as functional.
The test system of series [18] is Mus musculus. The series is described as follows: Percent survival at 2 hr time interval between administration (225 mg/kg, ip) and irradiation* in mice. The class given is functional.

The values below come from ChEMBL document CHEMBL1122288, “Relationship between metabolism and radioprotective activity of 2-phenylthiazolidine and its m-bromo derivative” (J Med Chem, 1983).

In general, LD50 refers to the dose expected to kill half of the subjects tested. The low end stands for greater toxicity, the high end for lower toxicity.

`c1ccc(C2NCCS2)cc1` (stereo not drawn) displayed an LD50 in the series filed under Mus musculus [1] of 1000 mg/kg. The Survival with Mus musculus [2] is listed as 100%; in the series with Mus musculus [3] it was 100%; with Mus musculus [4], 85%; with Mus musculus [5] it was 100%.
On to `Brc1cccc(C2NCCS2)c1` (stereo not drawn), for which the Excretion in the series with Mus musculus [6] was 0.43%. This compound also displayed an LD50 in the series filed under Mus musculus [1] of 1000 mg/kg. Besides, the Survival in the series on Mus musculus [2] was found to be 20%; with Mus musculus [5], 100%.
In the series on Mus musculus [7], `c1ccc(C2NCC[35S]2)cc1` (stereo in doubt; 1a) displayed an Excretion of 0.42%.
Consider `c1ccc(C2NCC[35S]2)cc1` (stereo in doubt; 1b), for which the Excretion in the series with Mus musculus [7] was found to be 0.6%.
As to `O=Cc1ccccc1` [BENZALDEHYDE], the results for the Excretion with Mus musculus [8] and in the series on Mus musculus [10] were 0.43% and 52.6%, respectively. Moreover, the figures for the dose excreted in series [9] and in series [11] were 84.2% and 5%, respectively.
With `NCCS` [CYSTEAMINE], the Excretion is reported as 0.92% in the series with Mus musculus [12], 55.7% with Mus musculus [14] and 42.6% in the series with Mus musculus [15]. In addition, the dose excreted in series [13] was found to be 4.1%. The same compound showed a median lethal dose (LD50) in the series filed under Mus musculus [1] of 450 mg/kg. Moreover, the Survival stood at 95% in the series with Mus musculus [16], 80% in the series on Mus musculus [17] and 45% with Mus musculus [18].
